An excerpt weighted towards active compounds, which were near 2.3% of everything screened.
STEP block – blocks human striatal-enriched tyrosine phosphatase | recombinant STEP, OMFP fluorogenic substrate, fluorescence | inhibition, % at 20 µM | 360,000 tested, 0.25% active;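 active = inhibition at 20 µM, scaled per plate between control wells, above about 37%, limit read from the data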
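System: STEP phosphatase, cell-free reaction; Buffer or medium: Bis-Tris pH 6.0 buffer with DTT, detergent; Incubation: 20 min at room temperature, dark; Measured by: fluorescence, 480/540 nm.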
LMPTP block – LMPTP (human) inhibition; P24666; recombinant LMPTP-A, OMFP fluorogenic substrate, fluorescence intensity; inhibition, % at 20 µM; 360,000 tested, 0.22% active; AID 651560;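 active = compounds that cut the enzyme signal by at least half of the control window in the single-dose screen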
Target sequence (P24666 whole entry, looked up): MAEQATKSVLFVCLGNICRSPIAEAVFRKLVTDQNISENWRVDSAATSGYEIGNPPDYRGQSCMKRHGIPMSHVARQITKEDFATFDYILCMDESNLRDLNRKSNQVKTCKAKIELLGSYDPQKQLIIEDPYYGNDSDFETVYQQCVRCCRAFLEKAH
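Assay system: LMPTP-A phosphatase enzyme | Input: 0.625 nM enzyme | Also added: Fluorogenic phosphatase substrate OMFP at 400 µM final | Compound dosing: One test concentration per compound, 20 µM, with 3% DMSO overall | Schedule: 50 min enzyme reaction at room temperature, protected from light | Signal: Fluorescence intensity | Benchmarks: no-enzyme and uninhibited controls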
Scp-1 inhibitor – inhibitors of human Scp-1 phosphatase; Recombinant Scp1, phosphopeptide, malachite green phosphate absorbance; inhibition, % at 20 µM; 340,000 tested, 0.88% active; AID 493091;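 active = inhibition above about 50% at 20 µM, limit read from the data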
Target sequence (Q9GZU7 76-261 limits assumed): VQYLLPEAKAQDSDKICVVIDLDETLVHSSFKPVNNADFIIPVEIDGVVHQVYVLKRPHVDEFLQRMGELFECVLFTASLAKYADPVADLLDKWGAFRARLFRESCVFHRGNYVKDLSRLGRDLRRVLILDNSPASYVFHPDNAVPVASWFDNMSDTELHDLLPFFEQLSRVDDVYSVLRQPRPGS
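System: SCP-1 catalytic domain; Reagent: Phospho 17-mer peptide substrate; Doses: one concentration, 20 µM, with 1.0% DMSO; Incubation: 45 min room-temperature reaction, 5 min colour, 30 min stabiliser; Signal: Phosphate-binding colour reagent, absorbance read at 630 nm.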
SUMO1-SIM PPI – SUMO1-SIM interaction modulation; P63165; inhibition, % at 20 µM; SUMO1 binding to a labelled peptide, TR-FRET, 1 h; AID 602429; 360,000 tested, 0.33% active; in the data active = inhibition above about 37%
Target sequence (P63165 whole entry, looked up): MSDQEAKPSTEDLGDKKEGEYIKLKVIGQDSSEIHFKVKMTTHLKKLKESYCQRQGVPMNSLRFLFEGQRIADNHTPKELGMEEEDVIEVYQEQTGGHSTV
NadD inh – inhibitors of Staphylococcus aureus NadD; purified NadD enzyme, colorimetric absorbance read-out; inhibition, % at 20 µM; 360,000 tested, 0.78% active; in the data active = inhibition above about 26%
DNMT1 inh – inhibitors of human DNMT1; P26358; DNMT1 molecular beacon, Hinp1I cleavage, fluorescence; inhibition (reported as % activation of signal), % at 10 µM; 360,000 tested, 0.83% active; AID 588458; in the data active = inhibition above about 50%
Numbers stand for hits.

For COc1ccccc1-c1nc2ccccc2nc1-c1ccccc1 the results were STEP block inactive, LMPTP block inactive, Scp-1 inhibitor inactive, SUMO1-SIM PPI inactive, NadD inh inactive and DNMT1 inh inactive.
For COc1ccc(CCNC(=O)c2cc([C@@H](NC(=O)OC(C)(C)C)C(C)C)sc2N)cc1OC the results were LMPTP block inactive and SUMO1-SIM PPI inactive.
`C=CCn1c(SCC(=O)NC2CC2)nc2ccccc2c1=O` gave STEP block inactive, LMPTP block inactive, Scp-1 inhibitor inactive, SUMO1-SIM PPI inactive, NadD inh inactive and DNMT1 inh inactive.
Screening O=C(N=Nc1c(O)[nH]c2ccc(Br)cc12)c1ccccc1-n1cccc1 returned STEP block inactive, LMPTP block inactive, Scp-1 inhibitor inactive, SUMO1-SIM PPI inactive, NadD inh inactive and DNMT1 inh inactive.
Screening CCOc1ccc2c(c1)S/C(=C\c1cccs1)C(=O)N2 returned STEP block inactive, LMPTP block inactive, Scp-1 inhibitor inactive, SUMO1-SIM PPI inactive, NadD inh inactive and DNMT1 inh inactive.
`Cc1ccc(/C=C2\SC(=S)N(/N=C/c3cc([N+](=O)[O-])ccc3O)C2=O)o1` gave STEP block inactive, LMPTP block 53, Scp-1 inhibitor 57, SUMO1-SIM PPI 45, NadD inh 37 and DNMT1 inh 83.
O=C(CCl)Nc1ccc(-c2ccccc2)cc1 was read as STEP block inactive, LMPTP block inactive, Scp-1 inhibitor inactive, SUMO1-SIM PPI 56, NadD inh inactive and DNMT1 inh inactive.
`CCN(C(=O)COC(=O)c1ccc([N+](=O)[O-])o1)C1CCCCC1` gave STEP block inactive, LMPTP block inactive, Scp-1 inhibitor inactive, SUMO1-SIM PPI inactive, NadD inh inactive and DNMT1 inh inactive.
`CCOc1cc2c(c3c1C(c1ccccc1)N(S(=O)(=O)c1ccc(C)cc1)C3)C(=O)C=CC2=O` (centres undefined) gave STEP block inactive, LMPTP block inactive, SUMO1-SIM PPI inactive, NadD inh 46 and DNMT1 inh inactive.
Screening COc1ccc2cc1Oc1ccc(cc1)CC1c3c(cc(OC)c4c3Oc3cc5c(cc3O4)CCNC5C2)CCN1C (centres undefined) returned STEP block inactive, LMPTP block 77, Scp-1 inhibitor inactive, SUMO1-SIM PPI inactive, NadD inh inactive and DNMT1 inh inactive.
Screening COc1cc2c3c(cccc3c1)C(=O)N(CCN1CCCC1)C2=O returned STEP block inactive, LMPTP block inactive, SUMO1-SIM PPI inactive, NadD inh inactive and DNMT1 inh 73.
`Cc1cc2nnc(SCC(=O)NC3CCCCC3)n2c(N)n1` gave STEP block inactive, LMPTP block inactive, Scp-1 inhibitor inactive, SUMO1-SIM PPI inactive, NadD inh inactive and DNMT1 inh inactive.
`NC(=S)n1[nH]c(-c2ccc([N+](=O)[O-])cc2)c(N=Nc2ccc(O)cc2)c1=O` gave STEP block inactive, LMPTP block inactive, Scp-1 inhibitor inactive, SUMO1-SIM PPI inactive, NadD inh 54 and DNMT1 inh inactive.
CC1(C(=O)Nc2ccccc2)CCN1C(=O)C1(c2ccccc2)CC1 (centres undefined) was read as STEP block inactive, LMPTP block inactive, SUMO1-SIM PPI inactive, NadD inh inactive and DNMT1 inh inactive.
For O=C(Cc1cccs1)OCC(=O)c1ccco1 the results were STEP block inactive, LMPTP block inactive, Scp-1 inhibitor 70, SUMO1-SIM PPI inactive, NadD inh inactive and DNMT1 inh 65.
For O=C(c1ccccc1)C(Nc1ccccn1)c1ccccc1 (centres undefined) the results were STEP block inactive, LMPTP block inactive, Scp-1 inhibitor inactive, SUMO1-SIM PPI inactive, NadD inh inactive and DNMT1 inh inactive.
Screening O=C(C1=C[C@@H]2[C@H]3C(=O)N(c4cccc(Cl)c4)C(=O)[C@H]3[C@@H](C(=O)c3ccc(Cl)cc3)N2C=C1)c1ccccc1 returned STEP block inactive, LMPTP block inactive, Scp-1 inhibitor inactive, SUMO1-SIM PPI inactive, NadD inh 57 and DNMT1 inh 69.
O=C(CCCn1c(SCC(=O)c2ccc(O)c(O)c2)nc2ccccc2c1=O)NCC1CCCO1 (centres undefined) was read as STEP block inactive, LMPTP block 51, Scp-1 inhibitor inactive, SUMO1-SIM PPI inactive, NadD inh inactive and DNMT1 inh inactive.
Screening COc1ccccc1NC(=O)c1cc2c(CO)cnc(C)c2oc1=Nc1cccc(C(N)=O)c1 returned STEP block inactive, LMPTP block inactive, Scp-1 inhibitor inactive, SUMO1-SIM PPI inactive, NadD inh inactive and DNMT1 inh inactive.
`CCOc1ccc(CCNC(=O)COC(=O)c2cccc(N(C)C)c2)cc1OCC` gave STEP block inactive, LMPTP block inactive, Scp-1 inhibitor inactive, SUMO1-SIM PPI inactive, NadD inh inactive and DNMT1 inh inactive.
Screening O=C(O)c1cc(C(=O)O)cc(-c2ccc(/C=c3/sc4nc5ccccc5n4c3=O)o2)c1 returned Scp-1 inhibitor 70.
`Oc1ccccc1C(Nc1nccs1)c1ccc2cccnc2c1O` (centres undefined) gave STEP block inactive, LMPTP block inactive, Scp-1 inhibitor inactive, SUMO1-SIM PPI inactive, NadD inh 37 and DNMT1 inh inactive.
`COc1ccccc1NC(=O)N1CCCC1C(=O)NCCc1ccccc1` (centres undefined) gave STEP block inactive, LMPTP block inactive, Scp-1 inhibitor inactive, SUMO1-SIM PPI inactive, NadD inh inactive and DNMT1 inh inactive.
For Nc1nc(N)c(Cc2ccc(Cl)cc2Cl)c(N)n1 the results were STEP block inactive, LMPTP block 64, Scp-1 inhibitor inactive, SUMO1-SIM PPI inactive, NadD inh inactive and DNMT1 inh inactive.
Screening O=C(/C=C/c1ccco1)NC(=S)Nc1ccc(C(=O)O)cc1 returned STEP block inactive, LMPTP block inactive, Scp-1 inhibitor 52, SUMO1-SIM PPI inactive, NadD inh inactive and DNMT1 inh 91.
Screening CC(C)(CN1CCc2ccccc2C1)NS(=O)(=O)c1ccc(Cl)cc1 returned STEP block inactive, LMPTP block inactive, Scp-1 inhibitor inactive, SUMO1-SIM PPI 45, NadD inh inactive and DNMT1 inh inactive.
COc1cc(N)ccc1Nc1c2ccccc2nc2ccccc12 was read as STEP block inactive, LMPTP block 87, SUMO1-SIM PPI inactive, NadD inh 35 and DNMT1 inh inactive.
Screening O=C(O)/C=C/c1ccc(S(=O)(=O)Nc2ccc(C(=O)NCC(=O)O)cc2)cc1 returned STEP block inactive, LMPTP block inactive, Scp-1 inhibitor inactive, SUMO1-SIM PPI inactive, NadD inh inactive and DNMT1 inh inactive.
For C[C@@H]1CN([C@H](C)CO)C(=O)CCCn2cc(nn2)CO[C@H]1CN(C)C(=O)Nc1ccnc(N2CCOCC2)c1 the results were STEP block inactive, LMPTP block inactive, SUMO1-SIM PPI 108, NadD inh inactive and DNMT1 inh inactive.

Assay outcomes as filed in PubChem BioAssay.
